The nature of series [1]: Toxicity in ip dosed Mus musculus (mouse). The class given is organism-based. The settings on record: in vivo.
The target of series [2] is Neuronal acetylcholine receptor subunit alpha-3 (Homo sapiens, UniProt P32297). As to the kind of experiment: Inhibition of [3H]nicotine binding to alpha3 nicotinic acetylcholine receptor in Homo sapiens (human) SH-SY5Y cells co-expressing beta2beta4alpha5 Nicotinic acetylcholine receptor subunits. The class given is cell-based.
Series [3] addresses T1, Acetylcholine receptor subunit beta-like 2 (Drosophila melanogaster, UniProt P25162).
T1 sequence (P25162 whole entry): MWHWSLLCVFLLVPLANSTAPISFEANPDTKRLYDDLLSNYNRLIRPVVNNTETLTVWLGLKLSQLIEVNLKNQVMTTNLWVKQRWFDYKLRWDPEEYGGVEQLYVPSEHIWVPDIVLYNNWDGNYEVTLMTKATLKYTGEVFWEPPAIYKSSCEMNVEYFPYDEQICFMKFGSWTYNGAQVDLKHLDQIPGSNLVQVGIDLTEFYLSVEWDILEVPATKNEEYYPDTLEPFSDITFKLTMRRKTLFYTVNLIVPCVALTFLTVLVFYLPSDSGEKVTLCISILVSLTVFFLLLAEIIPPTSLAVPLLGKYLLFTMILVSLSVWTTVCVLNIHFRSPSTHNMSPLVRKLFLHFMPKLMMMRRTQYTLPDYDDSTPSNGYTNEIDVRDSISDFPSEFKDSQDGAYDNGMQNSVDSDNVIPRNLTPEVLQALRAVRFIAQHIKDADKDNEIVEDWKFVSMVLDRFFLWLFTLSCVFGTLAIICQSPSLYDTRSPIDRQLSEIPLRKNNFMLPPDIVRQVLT
As to the kind of experiment: Inhibition of [3H]IMI binding to Drosophila melanogaster neuronal acetylcholine receptor.

The test system of a further series is Musca domestica. Description: Toxicity against Musca domestica (house fly) dosed with compound through intra-thoracic injection pre-treated with 100 ug/g metabolic detoxification inhibitor O-propyl O-(2-propynyl)phenylphosphonate. In kind it is functional.
Series [4] addresses Acetylcholine receptor subunit alpha (Homo sapiens, UniProt P02708+P07510+P11230+Q07001). As to the kind of experiment: Inhibition of [125I]alpha-BGT binding to alpha1 nicotinic acetylcholine receptor in Homo sapiens (human) TE671 cells co-expressing gammaalpha1deltabeta1 nicotinic acetylcholine receptor subunits.
Series [5] concerns the target Neuronal acetylcholine receptor subunit alpha-7 (Homo sapiens, UniProt P36544). As to the kind of experiment: Inhibition of [125I]alpha-BGT binding to alpha7 nicotinic acetylcholine receptor in Homo sapiens (human) SH-SY5Y cells.
Series [6] has as its target Neuronal acetylcholine receptor subunit alpha-4 (Mus musculus, UniProt O70174). As to the kind of experiment: Inhibition of [3H]nicotine binding to alpha4 nicotinic acetylcholine receptor in Mus musculus (mouse) M10 cells co-expressing beta2 nicotinic acetylcholine receptor subunits. The class given is cell-based.
Series [7] can be described thus: Retention time under acidic conditions using H20/MeOH mobile phase containing 0.1% TFA (1:1) by HPLC method. In kind it is physicochemical. Put shortly: (§1)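 Reversed-phase HPLC at a flow rate of 0.7 mL/min, with a void volume of 2.46 min. Each retention time is the mean of three runs under that mobile-phase condition.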
Series [8] is described as follows: Retention time under neutral conditions using H20/MeOH (1:1) mobile phase by HPLC method. The class given is physicochemical. In outline:
as §1

Series [9] can be described thus: Retention time under basic conditions using 20 mM Na2HPO4 (pH9.9)/MeOH (1:1) mobile phase by HPLC method. The settings on record: buffer, pH 9.9. In kind it is physicochemical. In outline: as §1
Series [10] addresses Acetylcholine receptor subunit alpha (Homo sapiens) (UniProt P02708). As to the kind of experiment: Inhibition of […] binding to alpha1 nicotinic acetylcholine receptor in Homo sapiens (human) TE671 cells co-expressing gammaalpha1deltabeta1 nicotinic acetylcholine receptor at >300 uM. In kind it is cell-based. The settings on record: TE-671.

Chain of Neuronal acetylcholine receptor subunit alpha-3 (P32297 whole entry): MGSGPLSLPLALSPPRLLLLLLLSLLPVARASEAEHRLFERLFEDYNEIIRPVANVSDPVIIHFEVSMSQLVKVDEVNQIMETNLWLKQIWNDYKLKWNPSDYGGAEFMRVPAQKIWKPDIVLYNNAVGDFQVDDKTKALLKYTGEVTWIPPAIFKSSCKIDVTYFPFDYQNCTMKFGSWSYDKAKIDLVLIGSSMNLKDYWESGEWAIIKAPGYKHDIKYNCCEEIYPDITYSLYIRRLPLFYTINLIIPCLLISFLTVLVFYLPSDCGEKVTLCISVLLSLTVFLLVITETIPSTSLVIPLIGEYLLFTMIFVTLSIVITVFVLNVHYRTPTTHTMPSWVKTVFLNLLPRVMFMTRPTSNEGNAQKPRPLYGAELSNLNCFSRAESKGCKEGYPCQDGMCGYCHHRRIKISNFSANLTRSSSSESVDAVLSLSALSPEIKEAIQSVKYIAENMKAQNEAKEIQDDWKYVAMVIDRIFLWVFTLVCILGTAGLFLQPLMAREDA
Chain of Neuronal acetylcholine receptor subunit alpha-4 (O70174 whole entry): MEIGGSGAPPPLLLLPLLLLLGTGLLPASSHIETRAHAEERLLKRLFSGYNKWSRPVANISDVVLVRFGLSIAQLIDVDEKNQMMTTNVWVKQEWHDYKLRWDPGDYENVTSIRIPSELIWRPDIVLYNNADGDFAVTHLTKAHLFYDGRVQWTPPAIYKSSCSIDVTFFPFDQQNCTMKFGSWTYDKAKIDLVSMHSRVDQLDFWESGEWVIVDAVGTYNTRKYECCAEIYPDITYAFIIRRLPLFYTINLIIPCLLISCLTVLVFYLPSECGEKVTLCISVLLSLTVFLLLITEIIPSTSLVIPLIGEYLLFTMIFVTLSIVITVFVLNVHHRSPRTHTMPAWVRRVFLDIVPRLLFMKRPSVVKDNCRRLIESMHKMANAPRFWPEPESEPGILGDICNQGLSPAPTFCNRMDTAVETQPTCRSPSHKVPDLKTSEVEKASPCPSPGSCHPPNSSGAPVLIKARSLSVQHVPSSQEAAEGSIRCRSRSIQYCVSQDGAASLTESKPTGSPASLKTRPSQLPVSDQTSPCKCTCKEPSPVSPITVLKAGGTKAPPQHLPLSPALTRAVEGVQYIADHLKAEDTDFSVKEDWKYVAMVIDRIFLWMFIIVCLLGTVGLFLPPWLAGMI
Chain of Neuronal acetylcholine receptor subunit alpha-7 (P36544 whole entry): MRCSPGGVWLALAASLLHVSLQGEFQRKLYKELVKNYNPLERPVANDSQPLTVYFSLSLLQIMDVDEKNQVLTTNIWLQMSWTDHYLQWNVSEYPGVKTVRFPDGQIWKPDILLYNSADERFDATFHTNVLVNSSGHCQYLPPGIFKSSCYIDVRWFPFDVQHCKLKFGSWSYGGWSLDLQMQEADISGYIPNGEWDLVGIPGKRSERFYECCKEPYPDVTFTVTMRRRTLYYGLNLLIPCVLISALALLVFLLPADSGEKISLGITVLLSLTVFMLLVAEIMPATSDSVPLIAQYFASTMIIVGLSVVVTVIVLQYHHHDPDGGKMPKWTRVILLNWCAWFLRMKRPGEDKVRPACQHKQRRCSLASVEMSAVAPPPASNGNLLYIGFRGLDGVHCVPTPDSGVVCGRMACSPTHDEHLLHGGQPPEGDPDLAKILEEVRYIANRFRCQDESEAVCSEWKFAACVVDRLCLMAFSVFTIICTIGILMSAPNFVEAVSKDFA
Chain of Acetylcholine receptor subunit alpha (P02708 whole entry, one chain of several): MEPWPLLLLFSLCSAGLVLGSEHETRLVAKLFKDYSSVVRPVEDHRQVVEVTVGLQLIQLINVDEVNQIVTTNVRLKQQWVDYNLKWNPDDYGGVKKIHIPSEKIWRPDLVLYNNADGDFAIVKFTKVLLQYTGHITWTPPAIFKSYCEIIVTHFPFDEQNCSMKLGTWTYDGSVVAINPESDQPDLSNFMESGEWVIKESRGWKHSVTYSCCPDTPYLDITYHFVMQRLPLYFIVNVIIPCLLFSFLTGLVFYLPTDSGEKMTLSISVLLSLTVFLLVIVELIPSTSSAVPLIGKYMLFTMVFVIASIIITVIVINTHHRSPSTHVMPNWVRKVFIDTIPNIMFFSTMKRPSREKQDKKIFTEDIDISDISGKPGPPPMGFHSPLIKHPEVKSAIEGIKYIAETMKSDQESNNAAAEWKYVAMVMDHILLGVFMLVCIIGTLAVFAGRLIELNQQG
Chain of Acetylcholine receptor subunit alpha (Homo sapiens) (P02708 whole entry): as the sequence (P02708 whole entry, one chain of several) above

The LD50 is the dose at which mortality reaches 50%. As a reminder, the IC50 is the midpoint of a concentration-inhibition curve. A higher IC50 goes with lower potency. Regarding `O=[N+]([O-])/C=C1/NCCCN1Cc1ccc(Cl)nc1`, the LD50 amounted to 10 mg/kg in [1] and 0.08 mg/kg in the series on Musca domestica. For the same molecule, the 50% inhibitory concentration (IC50) in [2] was 180 nM; in [3] it was 0.37 nM; in [4], 81000 nM; in series [5], 1000 nM; in [6] it was 80 nM.

For `N=c1sccn1Cc1ccc(Cl)nc1`, the LD50 in series [1] is 0.7 mg/kg; with Musca domestica it was above 5 mg/kg. For the same molecule, the 50% inhibitory concentration (IC50) in series [3] came to 185 nM; in series [4] it was 8000 nM; in series [5], 4000 nM; in series [6], 1.4 nM. In addition, the results for the Retention_time in [7], in [8] and in series [9] were 2.98 min, 3.02 min and 4.21 min, respectively.

As to `Clc1ccc(C2CC3CCC2N3)cn1` (racemic) [EPIBATIDINE], the 50% lethal dose (LD50) was 0.06 mg/kg in series [1] and above 25 mg/kg in the series with Musca domestica. Moreover, the concentration for half-maximal inhibition (IC50) was determined as 430 nM in series [3], 160 nM in series [4], 31 nM in series [5] and 0.037 nM in series [6].

Consider `N=C1SCCN1Cc1ccc(Cl)nc1` [DESCYANOTHIACLOPRID], for which the 50% lethal dose (LD50) in series [1] is 0.7 mg/kg; in the series with Musca domestica, above 5 mg/kg. Moreover, the IC50 in [3] worked out at 200 nM; in series [4] it was 6000 nM; in [5], 6000 nM; in series [6], 4.4 nM. Moreover, the Retention_time is reported as 2.84 min in series [7], 3 min in series [8] and 4.23 min in series [9].

On to `N=C1NCCN1Cc1ccc(Cl)nc1` [DESNITROIMIDACLOPRID], for which the values for the LD50 (in [1]; in the series with Musca domestica) were 6 mg/kg and above 5 mg/kg, respectively. Also, the IC50 in series [2] was 14 nM; in [3] it was 1530 nM; in series [4], 11000 nM; in series [5], 9900 nM; in [6], 8.2 nM. The values for the Retention_time in series [7], in [8] and in [9] were 2.8 min, 2.9 min and 4.24 min, respectively.

As a reminder, the inhibition is how much of the control response was suppressed. In the case of `O=[N+]([O-])/N=C1\NCCN1Cc1ccc(Cl)nc1` [IMIDACLOPRID], the LD50 in the series on Musca domestica amounted to 0.02 mg/kg. In series [10], the inhibition was determined as 39%.

In the case of `O=[N+]([O-])NC1=NCCN1Cc1ccc(Cl)nc1` [IMIDACLOPRID], the median lethal dose (LD50) in [1] worked out at 40 mg/kg. Besides, the 50% inhibitory concentration (IC50) was 14000 nM in series [2]; 4.6 nM in series [3]; above 300000 nM in [4]; 270000 nM in series [5]; 2600 nM in series [6]. In addition, the figures for the Retention_time in series [7], in series [8] and in series [9] were 4.87 min, 4.84 min and 4.82 min, respectively.

`CN1CCC[C@H]1c1cccnc1` [NICOTINE]: the values for the median lethal dose (LD50) (in series [1]; in the series on Musca domestica) were 6 mg/kg and above 50 mg/kg, respectively. The IC50 came to 4000 nM in series [3] and 21000 nM in series [4]. Moreover, the Retention_time in series [7] is on record as 3.16 min; in series [8], 3.18 min; in series [9], 11.23 min.

`N#C/N=C1\SCCN1Cc1ccc(Cl)nc1` [THIACLOPRID]: the 50% lethal dose (LD50) in series [1] is 25 mg/kg; in the series with Musca domestica, 0.03 mg/kg. For the same molecule, the half-maximal inhibitory concentration (IC50) in series [3] was found to be 2.7 nM; in series [4] it was 120000 nM; in [5], 100000 nM; in [6], 860 nM. Besides, the Retention_time in series [7] is recorded as 6.07 min; in series [8], 6.06 min; in series [9], 6.05 min.

The record behind these values is ChEMBL document CHEMBL3045796, “Neonicotinoid insecticides: molecular features conferring selectivity for insect versus mammalian nicotinic receptors” (J Agric Food Chem, 2000).
